Screening data from PubChem.
Many of the other results were omitted from the sample, so hits are more common in it than they were.
Insulin prom act – TRM-6 insulin promoter activation. TRM-6 cells (human fetal islet line), insulin promoter eGFP reporter, imaging; plate-scaled: unstimulated 0, stimulated control 100. actives 0.81% (n = 130,000). activation, % at 2 µM;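 active = activation at 2 µM above a set limit, confirmed on inspection of the cell images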;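 note: share of cells whose green reporter signal exceeds an intensity cutoff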
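Assay system: TRM-6 human fetal islet cells, insulin promoter–eGFP reporter; Also added: 0.75 µM tamoxifen as reporter inducer; Schedule: 15 h tamoxifen pre-treatment, 48 h compound treatment at 37 °C; Signal: fixed-cell fluorescence microscopy, eGFP plus Hoechst; Read-out: percent activation from GFP-positive cell fraction; Control set: stimulated and unstimulated wells.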
Large screens that a line does not name were inactive; [ ] = another dose, or the depositor's remark.

Cc1ccccc1C1CC(=O)NC2=C1C(=O)CCC2 (configuration not stated)	none
CCC(C(=O)Nc1cc(C(=O)Nc2cc(C)ccn2)ccc1Cl)c1ccccc1 (configuration not stated)	none
O=C1C2C3C=CC(C3)C2C(=O)N1/N=C/c1cc(Br)cc([N+](=O)[O-])c1O (configuration not stated)	none
O=C(O)C1C2C=CC(C2)C1C(=O)Nc1cccc(F)c1 (configuration not stated)	none
Cc1ccc(N(C(=O)c2ccccc2Cl)C2=NC(C)CS2)c(C)c1 (configuration not stated)	none
Cc1ccc(N(C)C(=O)N2CCN(S(=O)(=O)c3ccc(C)c(C)c3)CC2)cc1	none
Clc1ccc2c(c1)C(N1CCNCC1)Cc1ccccc1S2 (configuration not stated)	Insulin prom act 506.9
CC(C)c1ccc(CC(C)C2C3=C(CCCC3=O)OC3=C2C(=O)CCC3)cc1 (configuration not stated)	none
O=C(Nc1cccc2ccccc12)N1CCOCC1	none
COc1ccc(Nc2nc(NC(C)(C)C)nc(N3CCCC3)n2)c(OC)c1	none
O=C(CN(C(=O)Cn1nnc(-c2cccs2)n1)c1cnc2ccccc2c1)NCC1CCCO1 (configuration not stated)	none
CCN(CC)CCn1c(=N)n(CC(O)c2ccco2)c2ccccc21 (configuration not stated)	Insulin prom act 508
O=C(CSc1nnc(-c2ccc(Cl)cc2)n1Cc1ccco1)NCc1ccc2c(c1)OCO2	Insulin prom act 80.0
O=[N+]([O-])c1ccc(OCc2cnc(Cl)s2)cc1	Insulin prom act 239.5
CCCS(=O)(=O)c1c(S(=O)(=O)CCC)c2cc(-c3ccncc3)ccn2c1C(=O)OC	Insulin prom act 378.6
O=C(CNCC1CCCCC1)Nc1ccc(OC(F)(F)F)cc1	none
Cc1cc(NC(=O)CCC(=O)N(c2ccccc2)C(C(=O)NC2CCCCC2)c2cccs2)no1 (configuration not stated)	none
Cc1ccc(S(=O)(=O)NCC(=O)OCC(=O)Nc2cccc(S(=O)(=O)NC3=NCCCCC3)c2)cc1	none
COc1ccc(C(=O)NCCN2CCOCC2)cc1OC	none
CCOC(=O)N1CCN(Cc2c(F)cccc2F)CC1	none
O=C(c1ccc(Cl)c([N+](=O)[O-])c1)N1CCN(Cc2ccc3c(c2)OCO3)CC1	none
Cc1ccccc1Oc1ncnc(N)c1[N+](=O)[O-]	none
COc1ccc(C(=O)NNC(=O)CCn2nnc(-c3ccc(C)cc3)n2)cc1OC	none
Cc1ccc(C(=O)OCn2ncc(Cl)c(Cl)c2=O)cc1	Insulin prom act 193.5
Cn1nc(C(=O)NCc2ccc(F)cc2)c2ccccc2c1=O	none
Cc1ccc(-n2ncc3c(SCc4ccccc4)ncnc32)cc1	none
CC(=O)N1N=C(c2ccncc2)OC12CCCC2	Insulin prom act 542.9
COc1ccc(Cc2nnc(NC(=O)Cn3cnc4c3c(=O)n(C)c(=O)n4C)s2)cc1	none
c1ccc(Cn2nnnc2C(c2cccnc2)N2CCN(C3CCCCC3)CC2)cc1 (configuration not stated)	none
Cc1cc(NCC(C)C)n2ncnc2n1	none
Cc1ccc2nc(Nc3ccc4[nH]c(=O)[nH]c4c3)c(-n3nc(C)cc3C)nc2c1	none
CCC(=O)N(c1ccc(C(=O)O)cc1)c1nc(-c2ccc(OC)cc2)c(C)s1	none
Cc1nn(Cc2ccc(Cl)cc2Cl)c(C)c1NC(=O)Cn1nc([N+](=O)[O-])c(Cl)c1C	Insulin prom act 650.0
CC[n+]1c(/C=C(\C)Nc2ccccc2)sc2ccccc21	none
Cc1cccc(N2C(=O)c3cccc(Oc4ccc(Cl)cc4)c3C2=O)c1	none
O=C(Nc1ccccc1C(=O)NCCc1ccccc1)c1ccco1	none
CCOC(=O)C1C(=O)CC(C)(O)C(C(=O)OCC)C1c1ccc(C)s1 (configuration not stated)	none
CCN(CC)S(=O)(=O)c1ccc(NS(=O)(=O)c2ccc(F)cc2)cc1	none
NC(=O)CSCc1nc2ccccc2s1	none
CCOC(=O)c1c(NC(=S)Nc2ccc(Cl)cc2)sc2c1CCN(C)C2	none
O=C1CCCC2=C1C(c1ccccc1)CC(=O)N2c1ccccc1 (configuration not stated)	Insulin prom act 181.8
O=C(NCCCn1ccnc1)/C(=C\c1cccnc1)NC(=O)c1cccc(Br)c1	none
COc1ccc(Nc2nc(Nc3ccc(OC)cc3OC)nc(N3CCN(C)CC3)n2)c(OC)c1	Insulin prom act 317
Cc1ccc(OCC(=O)Nc2ccc([N+](=O)[O-])cc2)cc1	none
Cc1nnc(NC(=O)CSc2nnc(Cc3ccccc3)n2-c2ccccc2)s1	Insulin prom act 660.0
C/C(=N/NS(=O)(=O)c1ccc(Cl)cc1)c1cccc(NC(=O)c2ccc(Cl)cc2Cl)c1	none
CCCOc1ccc2c3c(c(=O)oc2c1OCCC)CCCC3	none
O=C(c1ccc(COc2ccccc2Br)o1)N1CCN(c2ccccn2)CC1	none
CCCOC(=O)c1c(NC(=O)C2CCCO2)sc(C(=O)OC)c1C (configuration not stated)	Insulin prom act 567
CCOC(=O)c1cc(C)n(Cc2ccc(OCC)c(OC)c2)c1C	Insulin prom act 85.7
CC(=NCCCNC1CCCCC1)C1=C(O)CC(C)(C)CC1=O	Insulin prom act 89.5
O=C(CCNC(=O)c1ccccc1Cl)NC1=NCCS1	none
CCOC(=O)CNc1nnc(SCC(=O)OCC)[nH]c1=O	none
Cc1cc2c(N=O)c(NO)ccc2[nH]1	none
Cc1ccc2n(n1)c(=O)c(Cc1ccccc1)c([O-])[n+]2-c1ccccc1	none
O=C(Nc1ccc2c(c1)OCO2)N1CCCC1	none
CCOC(=O)c1c(-c2ccc(C)cc2)csc1NC(=O)C1CCCO1 (configuration not stated)	none
CCCCNC(=O)C(C#N)c1nc2ccccc2nc1N1CCN(c2ccccc2F)CC1 (configuration not stated)	none
O=C1C2C3C=CC(CC3)C2C(=O)N1c1ccc2c(c1)OCO2 (configuration not stated)	none
CCOc1ccc(C(=O)Nc2cc(NC(=O)c3ccc(OCC)c(Cl)c3)cc(C(=O)O)c2)cc1Cl	none
O=C(CNC(=O)c1ccc(S(=O)(=O)N2CCCC2)cc1)N/N=C/c1c(Cl)cccc1Cl	none
O/N=C/c1cc(Cl)ccc1OCc1ccccc1Cl	none
O=C(COC(=O)CCNS(=O)(=O)c1ccc2c(c1)OCCO2)NC1CCCc2ccccc21 (configuration not stated)	none
CCOc1ccc(-c2cc(C(=O)N3CCN(c4ccccn4)CC3)c3ccccc3n2)cc1	Insulin prom act 740.0
COC(=O)C1=C(C)NC(=O)NC1c1ccc(-c2ccc(F)cc2)o1 (configuration not stated)	none
CCOC(=O)N1CCN(S(=O)(=O)c2ccc(OCC(=O)OC)c(Cl)c2)CC1	none
Oc1ccc(-c2nccc(-c3cccs3)n2)cc1	none
O=C(c1ccccc1)c1c2c(cc3sc4ccccc4[n+]13)-c1cccc3cccc-2c13	Insulin prom act 233.3
CCc1nc(N)c(C#N)c(-c2cccc3ccccc23)c1C	none
O=C(CCCn1c(=O)[nH]c2cc(Cl)ccc2c1=O)NCCCN1CCCC1	none
CC(=O)N1N=C(c2ccccc2)OC1c1ccc([N+](=O)[O-])s1 (configuration not stated)	none
COC(=O)c1ccc(OC)c(CSc2nnc(-c3ccc(C(C)(C)C)cc3)o2)c1	Insulin prom act 508.3
O=C(Nc1ccncc1)C1(c2ccccc2)CCCC1	none
CN(C)c1cc[n+](CC(=O)Nc2ccc(Oc3ccccc3)cc2)cc1	none
Clc1cccc2c1Sc1ccccc1CC2N1CCNCC1 (configuration not stated)	none
COc1ccc(N2CCN(C(=O)CCCn3c(=O)[nH]c4cc(Cl)ccc4c3=O)CC2)cc1	none
CC(C)NC(=O)N(O)C1N(Cc2ccc3c(c2)OCO3)C(=S)SC1(C)C (configuration not stated)	none
Cc1ccc(N/C(C(Cl)=C(Cl)Cl)=C(/Cl)[N+](=O)[O-])c(C)c1	none
